The target in one test is T1, Petit-LUBAC (Homo sapiens, UniProt Q96EP0+Q9BYM8).
T1 sequence (Q96EP0 474-1072): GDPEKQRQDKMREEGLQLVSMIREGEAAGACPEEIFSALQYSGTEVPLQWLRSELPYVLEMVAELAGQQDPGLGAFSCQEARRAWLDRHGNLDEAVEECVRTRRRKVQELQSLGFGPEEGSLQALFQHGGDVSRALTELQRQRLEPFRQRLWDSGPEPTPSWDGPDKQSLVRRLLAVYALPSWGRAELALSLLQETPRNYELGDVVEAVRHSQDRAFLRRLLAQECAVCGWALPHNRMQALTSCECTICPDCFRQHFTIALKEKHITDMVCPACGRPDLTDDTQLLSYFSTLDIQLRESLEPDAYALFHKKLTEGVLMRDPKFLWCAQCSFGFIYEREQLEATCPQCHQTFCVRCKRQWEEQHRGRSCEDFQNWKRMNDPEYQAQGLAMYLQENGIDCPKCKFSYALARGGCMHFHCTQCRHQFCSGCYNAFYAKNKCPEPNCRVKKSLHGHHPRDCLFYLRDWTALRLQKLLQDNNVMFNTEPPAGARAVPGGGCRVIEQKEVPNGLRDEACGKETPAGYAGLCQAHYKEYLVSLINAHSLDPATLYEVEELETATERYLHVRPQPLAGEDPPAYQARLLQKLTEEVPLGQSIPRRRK
T1 sequence (Q9BYM8 1-191): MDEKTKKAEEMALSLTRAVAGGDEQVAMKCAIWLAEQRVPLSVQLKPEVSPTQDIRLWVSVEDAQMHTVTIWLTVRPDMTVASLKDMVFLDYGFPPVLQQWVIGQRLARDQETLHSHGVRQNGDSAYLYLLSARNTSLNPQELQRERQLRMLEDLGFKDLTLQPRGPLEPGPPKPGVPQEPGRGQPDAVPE
As to the kind of experiment: Native gel shift assay. Format: binding. The conditions noted are these: 2.5 μM FITC peptide, 50 μg/mL protein, 1 h 37 °C, hrCNE. A digest of the protocol:
(§1)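 Recombinant protein, expressed in Rosetta (DE3) E. coli, was mixed at 50 μg/mL with 2.5 μM FITC-peptide in 1X ubiquitylation buffer, with or without 20 μM unlabelled peptide competitor. Mixtures were incubated 1 h at 37 °C and resolved on 5% acrylamide native gels (bis-Tris, pH 7.0; Tricine/imidazole/deoxycholate cathode buffer) at […] for 4–5 h at 4 °C. Fluorescent bands were imaged, with protein-only lanes as controls.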

A further test deals with T2, HOIP-UBA (Homo sapiens, UniProt Q96EP0).
T2 sequence (Q96EP0 480-636): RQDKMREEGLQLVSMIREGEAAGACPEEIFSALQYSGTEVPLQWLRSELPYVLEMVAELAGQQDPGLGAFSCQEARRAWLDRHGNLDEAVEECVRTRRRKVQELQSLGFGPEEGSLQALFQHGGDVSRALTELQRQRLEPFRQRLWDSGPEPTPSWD
The test is described as follows: Native gel shift assay. As to conditions: 2.5 μM FITC peptide, 50 μg/mL protein, 1 h 37 °C, hrCNE. Format: binding. (In general: In EMSA bound probe runs differently from free probe, usually more slowly.)

The target of a further test is T3, HOIL-UBL (Homo sapiens, UniProt Q9BYM8).
T3 sequence (Q9BYM8 37-128): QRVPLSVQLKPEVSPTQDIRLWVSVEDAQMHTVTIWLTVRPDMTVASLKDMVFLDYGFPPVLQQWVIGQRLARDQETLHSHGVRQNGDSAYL
The test is described as follows: Native gel shift assay. The conditions noted are these: 2.5 μM FITC peptide, 50 μg/mL protein, 1 h 37 °C, hrCNE. Format: binding. A digest of the protocol:
as §1

Test [1] concerns the target T4, HOIP residues 474-1072 (the HOIP chain of Petit-LUBAC) (human, UniProt Q96EP0 474-1072).
T4 sequence (looked up): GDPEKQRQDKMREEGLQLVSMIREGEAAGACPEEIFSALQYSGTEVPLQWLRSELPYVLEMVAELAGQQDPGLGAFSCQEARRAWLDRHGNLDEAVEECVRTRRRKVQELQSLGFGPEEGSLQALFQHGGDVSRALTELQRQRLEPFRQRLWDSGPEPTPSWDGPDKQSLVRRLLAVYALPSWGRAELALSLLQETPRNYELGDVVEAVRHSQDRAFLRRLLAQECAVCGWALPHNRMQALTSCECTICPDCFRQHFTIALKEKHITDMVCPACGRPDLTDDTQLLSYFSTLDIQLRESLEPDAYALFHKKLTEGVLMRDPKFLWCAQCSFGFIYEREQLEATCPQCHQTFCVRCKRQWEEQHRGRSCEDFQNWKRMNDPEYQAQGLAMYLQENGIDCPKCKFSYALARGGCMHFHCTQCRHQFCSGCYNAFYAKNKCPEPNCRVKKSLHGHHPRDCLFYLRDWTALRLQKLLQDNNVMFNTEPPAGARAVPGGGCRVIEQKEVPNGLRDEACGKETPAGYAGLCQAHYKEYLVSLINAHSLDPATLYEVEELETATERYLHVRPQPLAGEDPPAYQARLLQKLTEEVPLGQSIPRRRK
The test is described as follows: native gel or EMSA.

Test [2] deals with T5, Petit-LUBAC (truncated sub-complex of LUBAC: HOIL-1L 1-191 and HOIP 474-1072) (human, UniProt Q9BYM8-1 1-191; Q96EP0 474-1072).
T5 sequence (looked up) 1: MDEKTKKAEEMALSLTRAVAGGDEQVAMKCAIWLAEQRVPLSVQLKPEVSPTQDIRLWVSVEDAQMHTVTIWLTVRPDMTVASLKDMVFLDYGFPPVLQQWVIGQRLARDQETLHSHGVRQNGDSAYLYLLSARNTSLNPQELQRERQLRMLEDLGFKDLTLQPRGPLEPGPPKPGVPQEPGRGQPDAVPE
T5 sequence (looked up) 2: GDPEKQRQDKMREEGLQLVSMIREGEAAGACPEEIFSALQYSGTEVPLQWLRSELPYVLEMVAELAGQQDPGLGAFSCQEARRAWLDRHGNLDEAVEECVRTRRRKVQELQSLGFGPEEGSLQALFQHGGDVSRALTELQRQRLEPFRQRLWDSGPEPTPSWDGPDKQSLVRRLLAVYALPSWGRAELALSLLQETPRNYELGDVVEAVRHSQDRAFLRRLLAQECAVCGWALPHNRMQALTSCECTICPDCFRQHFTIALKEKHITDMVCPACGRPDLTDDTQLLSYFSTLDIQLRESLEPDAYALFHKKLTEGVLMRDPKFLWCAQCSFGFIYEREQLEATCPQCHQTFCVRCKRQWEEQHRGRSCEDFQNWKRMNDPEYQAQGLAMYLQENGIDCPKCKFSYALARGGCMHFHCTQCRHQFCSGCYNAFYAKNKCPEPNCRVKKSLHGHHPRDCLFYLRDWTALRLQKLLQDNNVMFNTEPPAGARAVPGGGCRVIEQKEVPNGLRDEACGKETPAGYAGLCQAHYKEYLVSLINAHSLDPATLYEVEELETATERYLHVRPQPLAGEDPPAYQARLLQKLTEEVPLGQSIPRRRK
As to the kind of experiment: native gel or EMSA.

The next test concerns the target T6, GST-HOIP-UBA (human, UniProt Q96EP0 480-636).
T6 sequence: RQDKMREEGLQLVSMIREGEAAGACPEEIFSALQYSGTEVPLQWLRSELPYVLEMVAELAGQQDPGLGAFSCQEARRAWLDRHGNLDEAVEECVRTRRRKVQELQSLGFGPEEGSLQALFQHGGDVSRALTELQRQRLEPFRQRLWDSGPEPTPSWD
The test is described as follows: SPR.

In a further test the target is T7, His6-HOIL-UBL (human, UniProt Q9BYM8-1 37-137).
T7 sequence: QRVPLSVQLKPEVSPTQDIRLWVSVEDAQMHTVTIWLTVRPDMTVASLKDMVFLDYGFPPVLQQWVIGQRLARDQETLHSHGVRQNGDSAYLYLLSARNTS
As to the kind of experiment: SPR. In general terms: Surface plasmon resonance follows binding to a sensor surface in real time, without labels.

The text below walks through data of article PMC5844832 (Bioorganic & medicinal chemistry, 2017).

*: point of attachment. FITC = O=C1OC2(c3ccc(O)cc3Oc3cc(O)ccc32)c2ccc(NC(=S)*)cc21; βAla = NCCC(=O)O

The term Kd denotes a measure of binding affinity in units of concentration. Low values mean higher affinity, high ones lower affinity.

As to “1: unstapled peptide based on 22-amino acid region of HOIP-UBA (residues 606-627) ({Ac-βAla}-SRALTELQRQRLEPFRQRLWDS-NH2) [Compound 1]”, the “Gel shift of FITC-labelled peptide with Petit-LUBAC” value with Petit-LUBAC is on record as “higher shifted molecular weight”. In addition, the “Gel shift of FITC-labelled peptide with HOIP-UBA” value with HOIP-UBA was “a shift similar to the one observed with Petit-LUBAC was observed”. Besides, the “Gel shift of FITC-labelled peptide with HOIL-UBL” value with HOIL-UBL was “no shift was observed”.

B1: HOIL-1L residues 1-191 (the HOIL chain of Petit-LUBAC) (domain or fragment, human, UniProt Q9BYM8-1 1-191, looked up)
chain: MDEKTKKAEEMALSLTRAVAGGDEQVAMKCAIWLAEQRVPLSVQLKPEVSPTQDIRLWVSVEDAQMHTVTIWLTVRPDMTVASLKDMVFLDYGFPPVLQQWVIGQRLARDQETLHSHGVRQNGDSAYLYLLSARNTSLNPQELQRERQLRMLEDLGFKDLTLQPRGPLEPGPPKPGVPQEPGRGQPDAVPE
On to B1, for which the binding result in test [1] was “binds”.
Regarding {FITC-βAla}-SRALTELQRQRLEPFRQRLWDS-NH2 (peptide, UniProt Q96EP0 606-627, looked up) [FITC labeled HOIP WT (1) peptide], in test [2], the binding result was “binds”.

B2: N-P2G (6), N-stapled P2G HOIP peptide (peptide)
chain: SRALTELQRQRLEGFRQRLWDS
modifications: N-terminal β-alanine; N-terminal acetyl; hydrocarbon staple between two cross-linking amino acids in the N-terminal (α8) helix
The molecule B2 came in with a dissociation constant (Kd) in the test with GST-HOIP-UBA of 4.28 µM.
Regarding {Ac-βAla}-SRALTELQRQRLEGFRQRLWDS-NH2 (peptide, UniProt Q96EP0 606-627, looked up) [P2G WT (5), unstapled HOIP peptide with proline-to-glycine substitution], the dissociation constant Kd in the test with GST-HOIP-UBA was found to be 81.4 µM; with His6-HOIL-UBL, 97.3 µM.
